Source: PMC9514064 (Protein Science : A Publication of the Protein Society, 2022)
“And” between values parts separate entries of the source, which are not always exact repeats. Equal entries are not always repeated. Where two headings read alike, the source gives them in different places.

Tests used:
[1] = biological target: T1, Bst TRAP11 (Geobacillus stearothermophilus, UniProt Q9X6J6); assay type: binding, B. stearothermophilus
T1 sequence (Q9X6J6 1-74): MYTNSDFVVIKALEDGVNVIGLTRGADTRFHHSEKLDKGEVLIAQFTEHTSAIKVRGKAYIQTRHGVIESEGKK
How it was run: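 Apo 11-mer protein dialysed into 400 mM ammonium acetate. Samples of 6.0–7.4 μM protein with 0–140 μM Trp (serial dilutions) were prepared fresh in parallel. Native MS on an Orbitrap UHMR at ~25°C. Relative abundances of Trp-bound states came from integrated peak areas, with binding-site concentration corrected by a quadratic independent-sites fit. Populations were fit globally to a nearest-neighbour model (ΔG₀, ΔGα) by Powell minimisation.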

[2] = biological target: T2, Bha TRAP12 (Halalkalibacterium halodurans, UniProt Q9KCC6); test: Isothermal titration calorimetry, Trp into TRAP; assay type: binding, B. halodurans; settings: ITC 25°C, two-sites model
T2 sequence (Q9KCC6 1-76): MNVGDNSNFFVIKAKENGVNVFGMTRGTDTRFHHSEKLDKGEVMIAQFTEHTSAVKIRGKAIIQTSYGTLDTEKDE
How it was run: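 Tag-free protein (C-terminal ENLYFQ left after TEV cleavage), expressed in E. coli BL21(DE3), made Trp-free by Gdn-HCl denaturation, RP-HPLC, refolding and SEC, then dialysed into buffer A (100 mM NaCl, 50 mM NaPO₄, pH 8.0). 293 μM Trp (in dialysate) titrated into 23 μM protomers, 25°C, 307 rpm. Integrated heats fit to a two-sites model; oligomer concentration corrected via fitted n; 200-sample bootstrap confidence intervals.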

[3] = biological target: T3, Bst TRAP12 ∆71 (Geobacillus stearothermophilus, UniProt Q9X6J6); assay type: binding, B. stearothermophilus
T3 sequence (Q9X6J6 1-69 limits assumed): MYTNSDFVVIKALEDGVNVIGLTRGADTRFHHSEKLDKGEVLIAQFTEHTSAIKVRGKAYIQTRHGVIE
How it was run: (§1)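 Apo protein dialysed into 400 mM ammonium acetate, adjusted to pH 8 with NH₄OH. Samples of 6.0–7.4 μM protein with 0–140 μM Trp were prepared fresh in parallel. Native MS on an Orbitrap UHMR at ~25°C, each point in triplicate with different emitters. Abundances of the 0–12-bound states came from peak areas, with protein concentration corrected by a quadratic independent-sites fit. A 12-site NN model was fit globally by Powell minimisation; uncertainties are SD of three repeats.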

[4] = biological target: T2, Bha TRAP12; assay type: binding, B. halodurans
How it was run: as §1

[5] = 1/(αK 0), NN model, dissociation constant for sites with one bound neighbor, ~25°C
[6] = 1/K 0, NN model, dissociation constant for isolated sites, ~25°C
[7] = NN model, sites with 1 occupied neighbor, ~25°C
[8] = NN model, sites with no occupied neighbors, room temperature ~25°C, 400 mM ammonium acetate

N[C@@H](Cc1c[nH]c2ccccc12)C(=O)O [Trp, tryptophan]
Kd [1, 5]: 4.4 ± 1.9 µM
Kd [1, 6]: 36 ± 12 µM
Cooperativity factor α ([1]; NN model, K N1/K 0): 8 and 8 ± 5
coupling energy ΔG α ([1]; NN model, between adjacent sites): −1.2 ± 0.3 kcal mol^−1 interaction^−1
ΔG 0 + ΔG α [1, 7]: -7.3 ± 0.3 kcal/mol
ΔG 0 [1, 8]: -6.1 ± 0.2 kcal/mol
n (fitted binding sites), Site 1 ([2]; buffer A): ≈ 1
n (fitted binding sites), Site 2 ([2]; buffer A): ~ 11
Kd ([2]; Kd,1 (Site 1), first Trp): 1.8 ± 0.3 µM
Kd [3, 5]: 7.8 ± 1.2 µM
Kd [3, 6]: 217 ± 13 µM
Cooperativity factor α ([3]; NN model, K N1/K 0): 28 and 28 ± 5
ΔG 0 + ΔG α [3, 7]: -7.0 ± 0.1 kcal/mol
ΔG 0 [3, 8]: -5.00 ± 0.03 kcal/mol
Kd [4, 5]: 2.8 ± 0.8 µM
Kd [4, 6]: 720 ± 140 µM
Cooperativity factor α ([4]; NN model, K N1/K 0, fold increase in affinity with one occupied neighbor): 256 and 256 ± 87
ΔG 0 + ΔG α [4, 7]: -7.6 ± 0.2 kcal/mol
ΔG 0 [4, 8]: -4.3 ± 0.1 kcal/mol
